Laboratory results as given in ChEMBL document CHEMBL1125319, “Synthesis and hypoglycemic activity of substituted 8-(1-piperazinyl)imidazo[1,2-a]pyrazines” (J Med Chem, 1992).
One block for each compound: values may come before it. Activity calls are given as the source filed them. The calls are words filed in the database; no cut-off is given here.

Tests used:
[1] = biological target: T1, Alpha-2A adrenergic receptor (Bos taurus, UniProt Q28838); assay: Binding affinity at Alpha-2 adrenergic receptor in calf cerebral cortex homogenates by [3H]clonidine displacement.; format: tissue-based
T1 sequence (Q28838 whole entry): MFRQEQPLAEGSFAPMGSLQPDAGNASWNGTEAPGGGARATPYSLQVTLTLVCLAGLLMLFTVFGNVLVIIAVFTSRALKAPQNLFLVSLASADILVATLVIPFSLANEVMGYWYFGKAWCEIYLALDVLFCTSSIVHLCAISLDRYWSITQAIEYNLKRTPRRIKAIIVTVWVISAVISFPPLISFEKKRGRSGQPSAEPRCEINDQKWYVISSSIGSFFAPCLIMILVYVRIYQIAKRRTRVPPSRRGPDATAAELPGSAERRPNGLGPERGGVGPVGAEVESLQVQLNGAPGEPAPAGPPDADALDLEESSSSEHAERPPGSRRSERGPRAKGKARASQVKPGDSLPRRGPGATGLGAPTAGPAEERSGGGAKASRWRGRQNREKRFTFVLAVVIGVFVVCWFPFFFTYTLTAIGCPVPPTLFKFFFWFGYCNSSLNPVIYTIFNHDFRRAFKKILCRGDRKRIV

[2] = biological target: T2, Alpha-1A adrenergic receptor (Bos taurus) (UniProt P18130); assay: Inhibition of binding of [3H]prazosin to Alpha-1 adrenergic receptor in calf cerebral cortex homogenates at 10000 nM; format: tissue-based
T2 sequence (whole entry): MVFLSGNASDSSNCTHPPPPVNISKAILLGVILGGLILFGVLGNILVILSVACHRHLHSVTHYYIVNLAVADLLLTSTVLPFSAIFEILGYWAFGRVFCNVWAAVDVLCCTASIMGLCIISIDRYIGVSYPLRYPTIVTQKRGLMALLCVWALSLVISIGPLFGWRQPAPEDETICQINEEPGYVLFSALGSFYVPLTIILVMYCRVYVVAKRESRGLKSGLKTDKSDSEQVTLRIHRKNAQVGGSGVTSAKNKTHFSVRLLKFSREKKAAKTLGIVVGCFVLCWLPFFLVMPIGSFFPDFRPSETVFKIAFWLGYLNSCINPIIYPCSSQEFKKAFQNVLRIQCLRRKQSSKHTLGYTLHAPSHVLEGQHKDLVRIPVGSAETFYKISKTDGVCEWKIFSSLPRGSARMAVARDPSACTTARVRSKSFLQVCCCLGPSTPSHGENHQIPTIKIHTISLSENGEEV

[3] = test system: Mus musculus; assay: Ability to lower blood glucose in insulin-resistant hyperglycemic ob/ob mice after 30 mg/kg p.o. administration.; format: functional; settings: route oral
[4] = biological target: T3, Beta-1 adrenergic receptor (Cavia porcellus, UniProt B0FL73)
[5] = Hypoglycemic potency relative to MTP-1403; format: functional
In short: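 ob/ob insulin-resistant hyperglycemic mice on lab chow with free water. Graded oral doses given to groups of 5 mice; glucose load 2 g/kg sc 30 min after dosing, orbital sinus bleed 30 min after the load. Blood glucose compared with a reference standard by parallel-line bioassay, giving potency relative to the standard.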

[6] = Binding affinity against Alpha-1 adrenergic receptor of calf cerebral cortex homogenates using [3H]prazosin; format: tissue-based, Bos taurus
[7] = biological target: Beta-2 adrenergic receptor (Cavia porcellus, UniProt Q8K4Z4)
[8] = biological target: T3, Beta-1 adrenergic receptor; assay: Binding affinity against Beta-1 adrenergic receptor was measured using [125I]CYP as radioligand; NB= not bound
[9] = test system: Mus musculus; assay: Compound was evaluated for its ability to lower blood glucose in insulin-resistant hyperglycemic ob/ob mice after peroral administration of 30 mg/kg single dose; NA= not active; format: functional, organism-based; parameters: dose 30 mg/kg; settings: at 30 mg/kg
[10] = biological target: T4, Alpha-1A adrenergic receptor (Bos taurus, UniProt P18130); assay: Binding affinity against alpha-1 adrenergic receptor was determined in calf cerebral cortex homogenates using [3H]prazosin as radioligand; format: tissue-based
T4 sequence (P18130 whole entry): T2 sequence (whole entry)

T3 sequence (B0FL73 whole entry): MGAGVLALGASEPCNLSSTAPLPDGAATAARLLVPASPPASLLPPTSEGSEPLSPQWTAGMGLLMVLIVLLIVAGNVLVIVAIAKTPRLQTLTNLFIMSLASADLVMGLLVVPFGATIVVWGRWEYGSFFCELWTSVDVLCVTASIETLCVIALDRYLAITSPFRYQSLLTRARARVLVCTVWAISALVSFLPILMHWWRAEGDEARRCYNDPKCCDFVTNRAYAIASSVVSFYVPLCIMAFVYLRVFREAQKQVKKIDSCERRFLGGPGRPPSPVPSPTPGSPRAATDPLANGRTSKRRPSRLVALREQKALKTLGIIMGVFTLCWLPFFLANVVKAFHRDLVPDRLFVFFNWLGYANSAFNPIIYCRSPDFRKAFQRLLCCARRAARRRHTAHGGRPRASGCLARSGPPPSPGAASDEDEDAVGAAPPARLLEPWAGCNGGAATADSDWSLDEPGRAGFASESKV
Chain of Beta-2 adrenergic receptor (Q8K4Z4 whole entry): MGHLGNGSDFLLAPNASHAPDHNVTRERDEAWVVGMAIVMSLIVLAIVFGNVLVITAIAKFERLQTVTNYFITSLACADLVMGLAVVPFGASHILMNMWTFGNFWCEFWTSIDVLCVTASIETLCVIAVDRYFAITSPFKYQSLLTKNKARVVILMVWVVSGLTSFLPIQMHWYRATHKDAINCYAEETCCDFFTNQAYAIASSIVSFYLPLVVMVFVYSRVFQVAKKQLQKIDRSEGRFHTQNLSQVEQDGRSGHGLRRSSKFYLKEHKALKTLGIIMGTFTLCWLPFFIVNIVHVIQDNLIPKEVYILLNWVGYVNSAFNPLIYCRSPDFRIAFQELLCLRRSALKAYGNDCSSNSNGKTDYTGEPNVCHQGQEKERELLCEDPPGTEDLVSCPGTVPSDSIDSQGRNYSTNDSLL

- Ki [1]: 870 nM
- inhibition [2]: 15%
Compound: C1=CN2CCN=C2C(N2CCNCC2)=N1.O=C(O)C/C=C\CC(=O)O
- Blood glucose, percent of control [3]: 71%

Compound: CN1CCN(c2nccn3c(Br)cnc23)CC1
- Ki [1]: 1350 nM
- Ki [4]: 6300 nM
- inhibition [2]: 4%
- Blood glucose, percent of control [3]: 98%

Compound: Cc1cnc(N2CCN(C)CC2)c2nccn12
- Ki [1]: 81 nM
- Relative potency [5]: 6
- Ki [4]: 2800 nM
- inhibition [2]: 45%
- Blood glucose, percent of control [3]: 51%

Compound: Cc1cn2ccnc(N3CCNCC3)c2n1.Cl
- Ki [1]: 51 nM
- Relative potency [5]: 32
- Ki [4]: 310 nM
- Blood glucose, percent of control [3]: 28%

Compound: Cl.Clc1cnc2c(N3CCNCC3)nccn12
- Ki [6]: 2780 nM
- Blood glucose, percent of control [3]: 66%

Compound: Cc1cn2ccnc2c(N2CCNCC2)n1.Cl
- Ki [1]: 190 nM
- Ki [6]: 500 nM
- Ki [4]: 220 nM
- Ki [7]: 280 nM
- Blood glucose, percent of control [3]: 61%

Compound: CCCc1cnc2c(N3CCNCC3)nccn12.Cl
- Ki [1]: 480 nM
- Relative potency [5]: 4
- Ki [6]: 2650 nM
- Ki [4]: 7790 nM
- Ki [7]: 1390 nM
- Blood glucose, percent of control [3]: 59%

Compound: Cc1cnc(N2CCNCC2)c2nccn12.Cl
- Ki [1]: 140 nM
- Relative potency [5]: 17
- Ki [6]: 2600 nM
- Ki [4]: 360 nM
- Ki [7]: 820 nM
- Blood glucose, percent of control [3]: 52%

Compound: CN1CCN(c2nccn3ccnc23)CC1
- Ki [1]: 1020 nM
- Relative potency [5]: 19
- Ki [8]: Not Active
- Blood glucose, percent of control [3]: 62%

- Ki [1]: 1600 nM
- inhibition [2]: 12%
Compound: CC1CN=C2C(N3CCNCC3)=NC=CN21.O=C(O)C/C=C\CC(=O)O (stereo not given)
- Blood glucose, percent of control [3]: 88%

Compound: Cc1cn2c(C)cnc2c(N2CCNCC2)n1.Cl
- Ki [1]: 620 nM
- Relative potency [5]: 6
- Ki [6]: 300 nM
- Ki [4]: 150 nM
- Ki [7]: 250 nM
- Blood glucose, percent of control [3]: 47%

Compound: CN1CCN(c2ncc(Br)n3ccnc23)CC1
- Ki [1]: 270 nM
- Ki [4]: 500 nM
- inhibition [2]: 22%
- Blood glucose, percent of control [3]: 100%

Compound: Brc1cnc(N2CCNCC2)c2ncc(Br)n12
- Ki [1]: 11900 nM
- Control [9]: inactive
- Ki [4]: 630 nM

Compound: Brc1cnc(N2CCNCC2)c2nccn12
- Ki [1]: 182 nM
- Ki [6]: 1490 nM
- Ki [4]: 170 nM
- Ki [7]: 520 nM
- Blood glucose, percent of control [3]: 87%

Compound: Cc1cnc(N2CCNCC2)c2ncc(C)n12.Cl
- Ki [1]: 340 nM
- Ki [4]: 400 nM
- Blood glucose, percent of control [3]: 72%

Compound: CCc1cnc2c(N3CCNCC3)nccn12.Cl
- Ki [1]: 530 nM
- Relative potency [5]: 4
- Ki [4]: 5000 nM
- Ki [7]: 3240 nM
- inhibition [2]: 30%
- Blood glucose, percent of control [3]: 54%

Compound: Cc1cnc2c(N3CCNCC3)nccn12.Cl
- Ki [1]: 240 nM
- Relative potency [5]: 11
- Ki [6]: 1800 nM
- Ki [4]: 2400 nM
- Ki [7]: 2300 nM
- Blood glucose, percent of control [3]: 32%

Compound: Cl.Cl.Clc1cn2ccnc2c(N2CCNCC2)n1
- Relative potency [5]: > 5
- Ki [10]: 250 nM
- Blood glucose, percent of control [3]: 36%

Compound: CC(C)c1cnc2c(N3CCNCC3)nccn12.Cl
- Ki [1]: 370 nM
- Relative potency [5]: 3
- Ki [6]: 5430 nM
- Ki [4]: 2990 nM
- Ki [7]: 2010 nM
- Blood glucose, percent of control [3]: 60%

Compound: Cl.FCCc1cnc2c(N3CCNCC3)nccn12
- Relative potency [5]: 8
- Blood glucose, percent of control [3]: 56%

Compound: c1cn2ccnc2c(N2CCNCC2)n1
- Relative potency [5]: 76
- Ki [6]: 3100 nM
- Ki [4]: 400 nM
- Ki [7]: 1700 nM
